# Assay results published in the RNAGym collection of RNA variant scans (doi:10.1002/anie.201605470).
# B1: Osa-1-4 twister ribozyme (parent)
# chain: CCGCCUAACACUGCCAAUGCCGGUCCCAAGCCCGGAUAAAAGUGGAGGGGGCGG
# Variants of: B1
# Assay: self-cleavage, relative activity (ratio to wild type); higher = more cleavage; co-transcriptional
# Procedure, shortened: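 A DNA template was synthesised for a 54-nucleotide twister ribozyme from Oryza sativa, with 97 % wild-type base and 1 % of each other base at each of the 48 positions downstream of the cleavage site. The ribozyme cleaved itself co-transcriptionally during 2 h of in vitro transcription at 37 °C. Reverse transcription with a template-switching oligonucleotide, PCR amplification and deep sequencing followed, and cleavage status came from reads with or without upstream sequence. Relative activity is the fraction cleaved normalised to wild type.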
row,Variant,self-cleavage
1,CCGCCUAACACUGCCAAUGCCGGUCCCAAGCCCGGCUAAAAGUGGCGGGGGCGG [A36C A46C],0.07
2,CCGCCUAACACUGCCAAUGCCGGUCCCAAGCCCGGCUAAAAGUGGGGGGGGCGG [A36C A46G],0.06
3,CCGCCUAACACUGCCAAUGCCGGUCCCAAGCCCGGCUAAAAGUGGUGGGGGCGG [A36C A46U],0.05
4,CCGCCUAACACUGCCAAUGCCGGUCCCAAGCCCGUAUAAAAGUGGAGGGCGCGG [G35U G50C],0.79
5,CCGCCUAACACUGCCAAUGCCGGUCCCAAGCCCGUAUAAAAGUGGAGGGAGCGG [G35U G50A],0.35
6,CCGCCUAACACUGCCAAUGCCGGUCCCAAGCCCGUAUAAAAGUGGAGGGUGCGG [G35U G50U],0.92
7,CCGCCUAACACUGCCAAUGCCGGUCCCAAGCCCGUAUAAAAGUCGAGGGGGCGG [G35U G44C],0.74
8,CCGCCUAACACUGCCAAUGCCGGUCCCAAGCCCGUAUAAAAGUUGAGGGGGCGG [G35U G44U],0.74
9,CCGCCUAACACUGCCAAUGCCGGUCCCAAGCCCGUAUAAAAGUAGAGGGGGCGG [G35U G44A],0.88
10,CCGCCUAACACUGCCAAUGCCGGUCCCAAGCCCGCAUAAAAGCGGAGGGGGCGG [G35C U43C],0.09
11,CCGCCUAACACUGCCAAUGCCGGUCCCAAGCCCGCAUAAAAGAGGAGGGGGCGG [G35C U43A],0.14
12,CCGCCUAACACUGCCAAUGCCGGUCCCAAGCCCGCAUAAAAGGGGAGGGGGCGG [G35C U43G],0.1
13,CCGCCUAACACUGCCAAUGCCGGGCCCAAGCCCGUAUAAAAGUGGAGGGGGCGG [G35U U24G],0.03
14,CCGCCUAACACUGCCAAUGCCGGACCCAAGCCCGUAUAAAAGUGGAGGGGGCGG [G35U U24A],0.2
15,CCGCCUAACACUGCCAAUGCCGGCCCCAAGCCCGUAUAAAAGUGGAGGGGGCGG [G35U U24C],0.08
16,CCGCCUAACACUGCCAAUGCCGGUCCCAAGCCCGGCUAAAAGUGGAGGGGGCGG [A36C],0.86
17,CCGCCUAACACUGCCAAUGCCGGUCCCAAGCCCGGCUUAAAGUGGAGGGGGCGG [A36C A38U],0.79
18,CCGCCUAACACUGCCAAUGCCGGUCCCAAGCCCGGCUCAAAGUGGAGGGGGCGG [A36C A38C],0.81
19,CCGCCUAACACUGCCAAUGCCGGUCCCAAGCCCGGCUGAAAGUGGAGGGGGCGG [A36C A38G],0.54
20,CCGCCUAACACUGCCAAUGUCGGUCCCAAGCCCGGCUAAAAGUGGAGGGGGCGG [A36C C20U],0.88
21,CCGCCUAACACUGCCAAUGACGGUCCCAAGCCCGGCUAAAAGUGGAGGGGGCGG [A36C C20A],0.81
22,CCGCCUAACACUGCCAAUGGCGGUCCCAAGCCCGGCUAAAAGUGGAGGGGGCGG [A36C C20G],0.09
23,CCGCCUAACACUGCCAAUGCCGGUCCCAAGCCCGUAUAAAAGUGGAGGUGGCGG [G35U G49U],0.1
24,CCGCCUAACACUGCCAAUGCCGGUCCCAAGCCCGUAUAAAAGUGGAGGAGGCGG [G35U G49A],0.11

row,Variant,self-cleavage
1,CCGCCUAACACUGCCAAUGCCGGUCCCAAGCCCGUAUAAAAGUGGAGGCGGCGG [G35U G49C],0.06
2,CCGCCUAACACUGCCAAUGCCGGUCCCAAGCCCGUAUAAAAGUGGAAGGGGCGG [G35U G47A],0.15
3,CCGCCUAACACUGCCAAUGCCGGUCCCAAGCCCGUAUAAAAGUGGAUGGGGCGG [G35U G47U],0.14
4,CCGCCUAACACUGCCAAUGCCGGUCCCAAGCCCGUAUAAAAGUGGACGGGGCGG [G35U G47C],0.07
5,CCGCCUAACACUGCCAAUGCCGGUCCCAAGCCCGUAUAAAAGUGGAGGGGGCGG [G35U],0.9
6,CCGCCUAAGACUGCCAAUGCCGGUCCCAAGCCCGGCUAAAAGUGGAGGGGGCGG [A36C C9G],0.11
7,CCGCCUAAUACUGCCAAUGCCGGUCCCAAGCCCGGCUAAAAGUGGAGGGGGCGG [A36C C9U],0.21
8,CCGCCUAAAACUGCCAAUGCCGGUCCCAAGCCCGGCUAAAAGUGGAGGGGGCGG [A36C C9A],0.08
9,CCGCCUAACACUGCCAAUGCAGGUCCCAAGCCCGGCUAAAAGUGGAGGGGGCGG [A36C C21A],0.54
10,CCGCCUAACACUGCCAAUGCGGGUCCCAAGCCCGGCUAAAAGUGGAGGGGGCGG [A36C C21G],0.05
11,CCGCCUAACACUGCCAAUGCUGGUCCCAAGCCCGGCUAAAAGUGGAGGGGGCGG [A36C C21U],0.46
12,CCGCCUAACACCGCCAAUGCCGGUCCCAAGCCCGUAUAAAAGUGGAGGGGGCGG [G35U U12C],0.37
13,CCGCCUAACACGGCCAAUGCCGGUCCCAAGCCCGUAUAAAAGUGGAGGGGGCGG [G35U U12G],0.08
14,CCGCCUAACACAGCCAAUGCCGGUCCCAAGCCCGUAUAAAAGUGGAGGGGGCGG [G35U U12A],0.47
15,CCGCCUAACACUGCCAAUGCCGGUCCCAAGCCCGGCUAAACGUGGAGGGGGCGG [A36C A41C],0.6
16,CCGCCUAACACUGCCAAUGCCGGUCCCAAGCCCGGCUAAAUGUGGAGGGGGCGG [A36C A41U],0.91
17,CCGCCUAACACUGCCAAUGCCGGUCCCAAGCCCGGCUAAAGGUGGAGGGGGCGG [A36C A41G],0.13
18,CCGCCUAACACUGCCAAUGCCGGUCCCAAGCCCGUAUAAAAGUGGAGGGGGCCG [G35U G53C],0.07
19,CCGCCUAACACUGCCAAUGCCGGUCCCAAGCCCGUAUAAAAGUGGAGGGGGCUG [G35U G53U],0.17
20,CCGCCUAACACUGCCAAUGCCGGUCCCAAGCCCGUAUAAAAGUGGAGGGGGCAG [G35U G53A],0.62
21,CCGCCUAACACUGCCAAUGCCGGUCCCAAGCCCGUAUAAAAGUGGAGGGGACGG [G35U G51A],0.25
22,CCGCCUAACACUGCCAAUGCCGGUCCCAAGCCCGUAUAAAAGUGGAGGGGUCGG [G35U G51U],0.15
23,CCGCCUAACACUGCCAAUGCCGGUCCCAAGCCCGUAUAAAAGUGGAGGGGCCGG [G35U G51C],0.06
24,CCGCCUGACACUGCCAAUGCCGGUCCCAAGCCCGGCUAAAAGUGGAGGGGGCGG [A36C A7G],0.11
